In ChEMBL document CHEMBL4229344 (Eur J Med Chem, 2018):

Tests used:
[1] = tested on: Phosphatidylinositol 4,5-bisphosphate 3-kinase catalytic subunit alpha isoform (Homo sapiens), P42336 [C420R]; experiment: Binding affinity to human partial length PIK3CA C420R mutant (R108 to N1068 residues) expressed in mammalian expression system assessed as residual binding level at 1 uM by Kinomescan method relative to control
In short: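 Kinome-wide single-concentration binding screen (KINOMEscan) at 1 μM against a panel of 468 purified kinases and mutants. Read-out is relative binding of each kinase compared with control. Selectivity across the panel was summarised as an S(10) score.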

[2] = target: Serine/threonine-protein kinase 35 (Homo sapiens) (UniProt Q8TDR2); experiment: Binding affinity to wild-type human partial length STK35 (G182 to A534 residues) expressed in bacterial expression system assessed as residual binding level at 1 uM by Kinomescan method relative to control
[3] = target: Protein kinase C delta type (Homo sapiens) (UniProt Q05655); experiment: Binding affinity to wild-type human partial length PRKCD (Q328 to D676 residues) expressed in bacterial expression system assessed as residual binding level at 1 uM by Kinomescan method relative to control
In short: (§1)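 KINOMEscan competition binding against a panel of 468 purified kinases/mutants, compound tested at 1 μM; readout is relative binding activity versus control.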

[4] = AUC (0 to t) in Sprague-Dawley rat at 10 mg/kg, po; assay type: ADME, organism-based; conditions: in vivo
In short: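 Male Sprague-Dawley rats (6–8 weeks) fasted overnight, dosed IV or orally; compound dissolved in 5% DMSO/40% PEG400/55% saline (dosing solution 1 mg/mL). Blood (~0.2 mL) from jugular vein into heparin; IV sampling 1 min–8 h, oral 5 min–24 h. Plasma separated by centrifugation at 2–8 °C, stored at −80 °C until analysis.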

[5] = target: Serine/threonine-protein kinase Nek11 (Homo sapiens) (UniProt Q8NG66); experiment: Binding affinity to wild-type human partial length NEK11 (M1 to E313 residues) expressed in mammalian expression system assessed as residual binding level at 1 uM by Kinomescan method relative to control
[6] = target: Receptor-interacting serine/threonine-protein kinase 4 (Homo sapiens) (UniProt P57078); experiment: Binding affinity to wild-type human partial length RIPK4 (M1 to V303 residues) expressed in mammalian expression system assessed as residual binding level at 1 uM by Kinomescan method relative to control
[7] = target: RAC-alpha serine/threonine-protein kinase (Homo sapiens) (UniProt P31749); experiment: Binding affinity to wild-type human partial length AKT1 expressed in bacterial expression system assessed as residual binding level at 1 uM by Kinomescan method relative to control
In short: (§2)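 Single-concentration KINOMEscan (DiscoverX) binding screen at 1 μM against a panel of 468 purified kinases and mutants. The read-out is binding relative to control.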

[8] = target: Serine/threonine-protein kinase SIK3 (Homo sapiens) (UniProt Q9Y2K2); experiment: Binding affinity to wild-type human partial length QSK (A90 to L395 residues) expressed in mammalian expression system assessed as residual binding level at 1 uM by Kinomescan method relative to control
[9] = tested on: EOL1; experiment: Antitumor activity against human EOL-1 cells engrafted in ip dosed NOD-SCID mouse assessed as reduction of cell density in bone marrow administered 3 weeks post cell inoculation by FACS analysis; assay type: functional, organism-based
In short: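 Daily i.p. dosing started 3 weeks after inoculation at 7.5, 15 or 30 mg/kg/day. Mice monitored daily and euthanized when moribund or at hind-limb paralysis. Bone marrow cells, after red-cell lysis, stained with PE anti-HLA-ABC and counted by flow cytometry.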

[10] = target: T1, Platelet-derived growth factor receptor alpha (Homo sapiens, UniProt P16234); experiment: Inhibition of PDGF-induced PDGFRalpha autophosphorylation at Y754 residue in human NCI-H1703 cells after 2 hrs in presence of PDGF-AA by Western blot analysis; assay type: cell-based
[11] = target: Casein kinase I isoform alpha (Homo sapiens) (UniProt P48729); experiment: Binding affinity to wild-type human partial length CSNK1A1 (M1 to L450 residues) expressed in mammalian expression system assessed as residual binding level at 1 uM by Kinomescan method relative to control
In short: (§3)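 Kinome-wide competition binding screen against a panel of 468 purified kinases/mutants, with the test compound at a single concentration of 1 μM. Read-out is the relative binding activity of each kinase in the presence of compound.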

[12] = target: Death-associated protein kinase 1 (Homo sapiens) (UniProt P53355); experiment: Binding affinity to wild-type human partial length DAPK1 (M1 to F296 residues) expressed in bacterial expression system assessed as residual binding level at 1 uM by Kinomescan method relative to control
[13] = target: Serine/threonine-protein kinase Nek5 (Homo sapiens) (UniProt Q6P3R8); experiment: Binding affinity to wild-type human partial length NEK5 (M1 to M279 residues) expressed in bacterial expression system assessed as residual binding level at 1 uM by Kinomescan method relative to control
[14] = target: Citron Rho-interacting kinase (Homo sapiens) (UniProt O14578); experiment: Binding affinity to wild-type human partial length CIT (M68 to E432 residues) expressed in bacterial expression system assessed as residual binding level at 1 uM by Kinomescan method relative to control; in short: as §3
[15] = target: Tyrosine-protein kinase Srms (Homo sapiens) (UniProt Q9H3Y6); experiment: Binding affinity to wild-type human partial length SRMS (L208 to P488 residues) expressed in mammalian expression system assessed as residual binding level at 1 uM by Kinomescan method relative to control
[16] = target: Mitogen-activated protein kinase kinase kinase 5 (Homo sapiens) (UniProt Q99683); experiment: Binding affinity to wild-type human partial length ASK1 (E648 to S964 residues) expressed in bacterial expression system assessed as residual binding level at 1 uM by Kinomescan method relative to control; in short: as §2
[17] = target: Cyclin-dependent kinase 2 (Homo sapiens) (UniProt P24941); experiment: Binding affinity to wild-type human full length CDK2 (M1 to L298 residues) expressed in bacterial expression system assessed as residual binding level at 1 uM by Kinomescan method relative to control
In short: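 Single-concentration (1 μM) competition-binding screen run by KINOMEscan against a panel of 468 purified kinases and mutants. The read-out is the relative binding activity of the test compound to each kinase.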

[18] = target: Serine/threonine-protein kinase haspin (Homo sapiens) (UniProt Q8TF76); experiment: Binding affinity to wild-type human partial length HASPIN (I452 to K798 residues) expressed in mammalian expression system assessed as residual binding level at 1 uM by Kinomescan method relative to control; in short: as §3
[19] = target: Angiopoietin-1 receptor (Homo sapiens) (UniProt Q02763); experiment: Binding affinity to wild-type human partial length TIE2 (N804 to T1112 residues) expressed in bacterial expression system assessed as residual binding level at 1 uM by Kinomescan method relative to control
[20] = target: T1, Platelet-derived growth factor receptor alpha; experiment: Binding affinity to wild-type human partial length PDGFRalpha (V575 to D1002 residues) expressed in mammalian expression system assessed as residual binding level at 1 uM by Kinomescan method relative to control; in short: as §1
[21] = target: cAMP-dependent protein kinase catalytic subunit PRKX (Homo sapiens) (UniProt P51817); experiment: Binding affinity to wild-type human partial length PRKX (M1 to F358 residues) expressed in bacterial expression system assessed as residual binding level at 1 uM by Kinomescan method relative to control; in short: as §1

T1 sequence (P16234 whole entry, the tested form may be a part, canonical isoform): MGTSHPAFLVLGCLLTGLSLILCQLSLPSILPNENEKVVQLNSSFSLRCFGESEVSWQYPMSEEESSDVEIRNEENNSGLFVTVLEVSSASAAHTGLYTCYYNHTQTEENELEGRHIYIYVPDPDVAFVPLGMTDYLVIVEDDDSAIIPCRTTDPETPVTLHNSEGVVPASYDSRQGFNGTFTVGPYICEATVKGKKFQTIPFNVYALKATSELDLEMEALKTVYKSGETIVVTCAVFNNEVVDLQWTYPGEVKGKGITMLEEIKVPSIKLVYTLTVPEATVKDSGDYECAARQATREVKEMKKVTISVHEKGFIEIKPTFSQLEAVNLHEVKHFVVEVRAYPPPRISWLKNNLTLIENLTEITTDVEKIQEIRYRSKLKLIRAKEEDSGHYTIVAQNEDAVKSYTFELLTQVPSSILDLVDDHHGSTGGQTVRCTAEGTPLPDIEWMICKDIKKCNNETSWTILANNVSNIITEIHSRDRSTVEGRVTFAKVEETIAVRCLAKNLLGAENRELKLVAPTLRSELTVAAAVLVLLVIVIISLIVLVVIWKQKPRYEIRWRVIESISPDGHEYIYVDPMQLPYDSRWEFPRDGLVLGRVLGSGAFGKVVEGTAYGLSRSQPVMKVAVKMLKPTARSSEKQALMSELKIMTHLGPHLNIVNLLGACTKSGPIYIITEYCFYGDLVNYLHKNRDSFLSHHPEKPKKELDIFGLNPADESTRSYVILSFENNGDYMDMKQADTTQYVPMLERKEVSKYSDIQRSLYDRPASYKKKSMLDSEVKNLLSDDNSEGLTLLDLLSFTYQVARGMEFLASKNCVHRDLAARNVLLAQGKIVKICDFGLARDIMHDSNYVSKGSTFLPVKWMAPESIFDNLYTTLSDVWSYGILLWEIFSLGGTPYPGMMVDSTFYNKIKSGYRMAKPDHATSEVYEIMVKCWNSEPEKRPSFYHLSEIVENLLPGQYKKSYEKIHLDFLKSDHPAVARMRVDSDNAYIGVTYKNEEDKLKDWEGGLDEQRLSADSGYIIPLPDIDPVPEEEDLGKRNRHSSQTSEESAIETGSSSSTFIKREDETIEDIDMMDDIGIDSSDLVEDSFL
RAC-alpha serine/threonine-protein kinase (Homo sapiens), sequence (P31749 whole entry): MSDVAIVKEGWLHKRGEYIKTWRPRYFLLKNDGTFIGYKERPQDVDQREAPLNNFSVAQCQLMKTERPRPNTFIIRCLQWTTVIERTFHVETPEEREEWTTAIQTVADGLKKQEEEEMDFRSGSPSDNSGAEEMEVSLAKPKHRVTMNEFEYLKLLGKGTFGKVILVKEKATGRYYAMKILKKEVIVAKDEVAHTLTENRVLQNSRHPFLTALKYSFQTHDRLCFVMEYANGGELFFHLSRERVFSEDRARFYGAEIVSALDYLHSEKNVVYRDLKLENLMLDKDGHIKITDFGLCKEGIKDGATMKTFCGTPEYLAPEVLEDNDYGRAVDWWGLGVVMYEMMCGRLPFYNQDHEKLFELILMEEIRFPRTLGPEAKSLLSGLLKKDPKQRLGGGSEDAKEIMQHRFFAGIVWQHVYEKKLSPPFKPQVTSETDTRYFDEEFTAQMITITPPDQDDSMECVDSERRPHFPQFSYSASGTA
Citron Rho-interacting kinase (Homo sapiens), sequence (O14578 whole entry, the tested form may be a part): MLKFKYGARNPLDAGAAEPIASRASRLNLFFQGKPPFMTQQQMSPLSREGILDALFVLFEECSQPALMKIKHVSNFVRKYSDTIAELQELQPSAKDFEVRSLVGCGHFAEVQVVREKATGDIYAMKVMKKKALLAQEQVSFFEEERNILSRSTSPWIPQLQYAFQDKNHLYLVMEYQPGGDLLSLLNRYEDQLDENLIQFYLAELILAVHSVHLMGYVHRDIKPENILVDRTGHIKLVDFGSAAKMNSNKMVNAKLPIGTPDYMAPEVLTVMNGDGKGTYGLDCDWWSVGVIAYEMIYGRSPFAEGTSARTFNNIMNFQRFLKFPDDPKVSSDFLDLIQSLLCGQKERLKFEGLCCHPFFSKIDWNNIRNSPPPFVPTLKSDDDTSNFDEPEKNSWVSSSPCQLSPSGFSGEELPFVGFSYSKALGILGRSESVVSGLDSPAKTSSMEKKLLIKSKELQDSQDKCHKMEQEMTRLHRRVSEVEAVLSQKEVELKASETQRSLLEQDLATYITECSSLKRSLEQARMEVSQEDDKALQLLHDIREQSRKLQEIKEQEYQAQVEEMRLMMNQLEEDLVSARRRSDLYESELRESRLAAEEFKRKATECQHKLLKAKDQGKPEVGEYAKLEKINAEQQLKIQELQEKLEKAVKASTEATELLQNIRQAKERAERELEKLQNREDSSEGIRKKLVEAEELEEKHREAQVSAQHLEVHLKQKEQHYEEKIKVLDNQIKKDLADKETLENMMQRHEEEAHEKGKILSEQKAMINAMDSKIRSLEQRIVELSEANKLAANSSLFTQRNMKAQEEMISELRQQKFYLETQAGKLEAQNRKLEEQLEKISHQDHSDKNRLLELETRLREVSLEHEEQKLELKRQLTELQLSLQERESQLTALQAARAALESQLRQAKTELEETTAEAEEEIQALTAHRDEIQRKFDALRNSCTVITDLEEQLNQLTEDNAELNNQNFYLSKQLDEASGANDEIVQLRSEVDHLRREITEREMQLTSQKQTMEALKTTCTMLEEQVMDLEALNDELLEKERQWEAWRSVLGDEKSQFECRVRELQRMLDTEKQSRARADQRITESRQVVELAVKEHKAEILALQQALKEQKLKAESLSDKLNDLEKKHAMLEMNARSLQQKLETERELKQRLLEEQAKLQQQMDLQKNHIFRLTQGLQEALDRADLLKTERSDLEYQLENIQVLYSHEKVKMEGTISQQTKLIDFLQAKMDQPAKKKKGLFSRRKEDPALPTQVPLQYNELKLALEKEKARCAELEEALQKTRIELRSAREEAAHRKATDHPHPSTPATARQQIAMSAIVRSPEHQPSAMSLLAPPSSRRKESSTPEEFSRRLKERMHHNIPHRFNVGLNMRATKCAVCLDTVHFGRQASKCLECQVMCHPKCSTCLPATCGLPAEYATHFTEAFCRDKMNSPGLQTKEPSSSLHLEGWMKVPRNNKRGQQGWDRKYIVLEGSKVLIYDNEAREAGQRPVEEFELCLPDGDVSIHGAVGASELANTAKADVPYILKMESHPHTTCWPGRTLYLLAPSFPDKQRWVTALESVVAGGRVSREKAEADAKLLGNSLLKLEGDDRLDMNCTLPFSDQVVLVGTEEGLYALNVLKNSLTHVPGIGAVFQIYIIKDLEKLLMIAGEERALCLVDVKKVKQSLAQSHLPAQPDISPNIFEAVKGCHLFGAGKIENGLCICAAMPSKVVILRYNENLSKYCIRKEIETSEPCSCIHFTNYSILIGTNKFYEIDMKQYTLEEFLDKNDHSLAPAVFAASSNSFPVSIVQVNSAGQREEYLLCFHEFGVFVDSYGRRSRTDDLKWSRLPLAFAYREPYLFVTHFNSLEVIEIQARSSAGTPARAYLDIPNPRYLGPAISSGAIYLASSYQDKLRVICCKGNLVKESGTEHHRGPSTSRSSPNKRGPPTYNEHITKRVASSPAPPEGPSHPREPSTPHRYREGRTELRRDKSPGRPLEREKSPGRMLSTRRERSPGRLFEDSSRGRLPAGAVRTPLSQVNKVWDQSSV
Casein kinase I isoform alpha (Homo sapiens), sequence (P48729 2-337 limits assumed): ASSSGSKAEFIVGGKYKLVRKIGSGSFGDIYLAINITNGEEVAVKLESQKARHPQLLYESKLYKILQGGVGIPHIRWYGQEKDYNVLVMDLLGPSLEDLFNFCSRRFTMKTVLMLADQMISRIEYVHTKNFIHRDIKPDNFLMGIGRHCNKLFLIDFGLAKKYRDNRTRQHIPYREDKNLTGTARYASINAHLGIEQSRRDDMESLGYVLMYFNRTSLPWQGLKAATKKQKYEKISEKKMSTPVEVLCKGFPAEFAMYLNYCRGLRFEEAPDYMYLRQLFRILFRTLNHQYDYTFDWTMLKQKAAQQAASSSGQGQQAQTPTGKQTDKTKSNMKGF
Receptor-interacting serine/threonine-protein kinase 4 (Homo sapiens), sequence (P57078 whole entry, the tested form may be a part): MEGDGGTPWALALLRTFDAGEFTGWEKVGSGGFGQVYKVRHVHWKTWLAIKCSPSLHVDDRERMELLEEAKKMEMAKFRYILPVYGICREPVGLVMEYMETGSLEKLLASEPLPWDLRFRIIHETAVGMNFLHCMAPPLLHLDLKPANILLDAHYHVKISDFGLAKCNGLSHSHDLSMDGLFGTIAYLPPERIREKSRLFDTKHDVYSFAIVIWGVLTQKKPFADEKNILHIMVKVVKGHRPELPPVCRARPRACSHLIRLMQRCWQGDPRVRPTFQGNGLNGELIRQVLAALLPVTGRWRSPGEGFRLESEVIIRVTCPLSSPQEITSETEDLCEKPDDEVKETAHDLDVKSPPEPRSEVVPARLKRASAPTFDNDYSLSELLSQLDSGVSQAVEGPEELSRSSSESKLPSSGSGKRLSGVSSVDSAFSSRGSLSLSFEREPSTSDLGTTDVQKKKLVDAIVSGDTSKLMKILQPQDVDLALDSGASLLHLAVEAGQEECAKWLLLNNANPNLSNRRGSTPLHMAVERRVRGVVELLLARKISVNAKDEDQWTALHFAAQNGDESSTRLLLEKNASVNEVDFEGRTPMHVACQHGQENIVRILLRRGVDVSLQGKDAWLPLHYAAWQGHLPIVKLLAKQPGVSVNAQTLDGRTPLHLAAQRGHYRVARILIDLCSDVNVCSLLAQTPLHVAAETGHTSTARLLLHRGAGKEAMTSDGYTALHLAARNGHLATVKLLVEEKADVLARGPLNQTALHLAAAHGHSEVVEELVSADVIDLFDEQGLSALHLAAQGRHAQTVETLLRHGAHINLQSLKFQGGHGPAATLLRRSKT

For Cc1ccc(NC(=O)c2ccc(CN(CCN(C)C)C(=O)c3cccnc3)cc2)cc1Nc1nccc(-c2cccnc2)n1, the Activity [1] was 93%, the Activity [2] was 100% and the Activity [3] was 87%. It also gave an AUC(0-t) [4] of 103 ng·h/mL, an Activity [5] of 100% and an Activity [6] of 97%. The Activity [7] was 95%, the Activity [8] was 96% and the Activity [9] was “Dose-dependent effect”. For the same compound, the inhibition [10] was “Dose-dependent effect”, the Activity [11] was 87% and the Activity [12] was 96%. The Activity [13] was 99%, the Activity [14] was 89% and the Activity [15] was 97%. It also gave an Activity [16] of 100%, an Activity [17] of 95% and an Activity [18] of 72%. The Activity [19] was 93%, the Activity [20] was 6.8% and the Activity [21] was 92%.
